The list is not random: actives were taken first. Their share in the collection is about 1.2%.
FXN GAA850 act – activators of GAA850 frataxin (FXN) promoter. HEK293 lucGAA850 FXN promoter luciferase reporter, 24 h; percent of 10 µM SAHA response. activation, % at 6 µM. 360,000 compounds, 0.56% hits. AID 540364;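 active means activation above the average of all compounds screened plus 3 SD, cutoff fixed separately per campaign, cut at about 7.5% in these data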
proCasp3 act – activates human procaspase-3; recombinant procaspase-3 D3A, Ac-DEVD-pNA absorbance 405 nm; 330,000 compounds, 0.11% hits; AID 463141; P42574; activation, % at 8.5 µM;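 active means activation above the mean of all tested compounds plus 3 SD, cut at about 21% in these data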
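Assay system – Procaspase-3 D3A mutant, all three cleavage aspartates alanine · Controls – DMSO-only low control, 5 µM PC-3 D3A high control · Schedule – 1 h compound preincubation, 2 h substrate hydrolysis at 25 °C · Signal – 405 nm absorbance of p-nitroaniline, reads at 0 and 120 min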
p-CIP stab down – lowers stability of the mouse p/CIP coactivator protein. Q05BA5. F442A p/CIP-EGFP cells, EGFP fluorescence, 16 h. decrease of EGFP signal, % at 10 µM. 290,000 compounds, 0.01% hits;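 active means EGFP signal decrease of at least 30% at 10 µM or well 3 SD below plate mean, unless failing retest; inactive means the rest, including hits failing retest or dose response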
proCasp7 act – counter-screen: procaspase-7 (human) activation | recombinant procaspase-7, Ac-DEVD-pNA absorbance 405 nm; D23A/D198A/D206A triple mutant, cannot self-cleave; scale: DMSO 0, 5 µM enzyme 100 | P55210 | 330,000 compounds, 0.093% hits | AID 463210 | activation, % at 8.5 µM;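 active means percent activation above the screen-wide mean plus 3 SD, cut at about 25% in these data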
Target sequence (P55210 whole entry D23A/D198A/D206A): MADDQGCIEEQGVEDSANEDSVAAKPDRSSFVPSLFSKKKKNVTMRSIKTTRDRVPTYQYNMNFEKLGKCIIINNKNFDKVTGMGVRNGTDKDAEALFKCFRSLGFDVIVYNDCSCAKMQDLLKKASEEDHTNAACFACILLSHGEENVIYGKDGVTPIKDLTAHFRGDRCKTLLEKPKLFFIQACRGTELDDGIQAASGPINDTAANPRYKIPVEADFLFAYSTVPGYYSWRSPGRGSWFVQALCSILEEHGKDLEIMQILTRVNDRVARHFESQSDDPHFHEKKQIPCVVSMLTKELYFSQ
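Assay system: Uncleavable procaspase-7 mutant enzyme; Input: 2 µM procaspase-7 mutant as dispensed; Also added: DEVD-pNA substrate; Medium: Zinc-free HEPES pH 7.4 with 300 mM NaCl, 0.01% Triton X-100; Timing: 1 h compound preincubation, 2 h substrate cleavage, 25 °C; Measured by: Epi-absorbance of released pNA at 405 nm, two timepoints.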
Lipid droplet – modulators of hepatic lipid droplet formation; AML12 mouse hepatocytes, oleate lipid droplets, BODIPY imaging; 240,000 compounds, 0.4% hits; inhibition, % at 6.5 µM;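 active means lipid droplet intensity inhibited by at least 50%, with more than 500 cells counted; inconclusive means wells with under 300 cells, treated as cytotoxic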
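Test system: AML12 mouse liver cells; schedule: overnight exposure; technique: high-content imaging of BODIPY-stained droplets and DAPI nuclei; read-out: % inhibition of corrected integrated BODIPY droplet signal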
Rce1 inhib – inhibitors of yeast Ras-converting enzyme | Q03530 | yeast membranes, quenched prenylated peptide cleavage fluorescence | calls only | 290,000 compounds, 0.27% hits | AID 2563;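 active means fall in fluorescence gain of 50% or more versus controls, with final raw signal at or below 3038400; inconclusive means same 50% fall but final raw signal above 3038400; inactive means fall in fluorescence gain under 50%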
Target sequence (Q03530 whole entry, looked up): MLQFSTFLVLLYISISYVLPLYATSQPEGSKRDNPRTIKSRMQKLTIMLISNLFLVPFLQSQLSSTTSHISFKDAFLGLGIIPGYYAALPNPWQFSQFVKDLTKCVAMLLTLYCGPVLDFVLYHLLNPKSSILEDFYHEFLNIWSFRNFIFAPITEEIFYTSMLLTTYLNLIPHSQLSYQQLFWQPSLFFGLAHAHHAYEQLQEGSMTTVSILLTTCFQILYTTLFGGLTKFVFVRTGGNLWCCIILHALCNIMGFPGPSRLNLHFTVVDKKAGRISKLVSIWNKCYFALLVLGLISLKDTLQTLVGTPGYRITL
GAA30 FXN cntr – counter-screen for GAA850 frataxin promoter activators: GAA30 promoter activation; 1,900 compounds, 66% hits; activation, % at 6 µM; HEK293 lucGAA30 FXN promoter luciferase, 24 h; DMSO = 0%, 5 µM ipriflavone = 100%; shares compounds with FXN GAA850 act;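 active means mean activation above the mean of solvent-only control wells plus 3 SD, cut at about 22% in these data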;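 further: counterscreen of GAA850 promoter hits where activity marks nonselective or luminescence artifacts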
FXN GAA850 conf – GAA850 FXN promoter activation confirmation; shares compounds with FXN GAA850 act; HEK293 lucGAA850 FXN promoter luciferase reporter, 24 h; 100% = activation by SAHA; activation, % at 6 µM; 1,900 compounds, 86% hits; AID 588351;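 active means mean activation above a set limit taken from the primary screen, cut at about 8% in these data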
Hits are given with their value; n = inactive; u = inconclusive; x = not tested or not shown.

SMILES | FXN GAA850 act | proCasp3 act | p-CIP stab down | proCasp7 act | Lipid droplet | Rce1 inhib | GAA30 FXN cntr | FXN GAA850 conf
Cc1ccc(C2CC(=O)C(C=NCCN3CCN(CC(=O)Nc4cc(C)cc(C)c4)CC3)=C(O)C2)cc1 (centres undefined) | 8.5 | x | n | x | n | n | n | n
O=C(NCc1cccs1)c1ccc(-c2ccc(F)c(F)c2)c2ccoc12 | n | x | x | x | x | x | x | x
COc1ccc(CC(=O)OCC(=O)NC2CCCCC2)cc1OC | n | n | x | n | x | x | x | x
Cc1ccc2nc(NC(=O)COC(=O)c3ccc(Br)o3)sc2c1 | 9.4 | n | n | n | x | x | 88 | 28
COCCNC(=O)Cn1c(=O)n(Cc2ccc(C(=O)NCc3ccco3)cc2)c(=O)c2ccccc21 | n | n | n | n | n | n | x | x
O=C(CNc1ccccc1)N/N=C/c1ccc2c(c1)OCO2 | n | n | n | n | n | n | x | x
COc1cc2c(cc1N)-c1ccc(N)cc1C2=O | 9.4 | x | x | x | x | x | 118 | 38
COc1ccccc1-c1cnc(C(O)c2ccc(Cl)cc2C)[nH]1 (centres undefined) | n | x | x | x | x | x | x | x
O=C(c1cccnc1)N1N=C(c2cccs2)CC1c1ccc(F)cc1 (centres undefined) | n | n | n | n | n | n | x | x
O=C(O)/C=C/C(=O)NCc1cn(-c2ccccc2)nc1-c1cccc(Br)c1 | 8.2 | n | n | n | n | n | 30 | 13
CCOC(=O)C1=C(C)NC(=O)NC1c1ccc(OC(=O)c2ccco2)cc1 (centres undefined) | n | n | n | n | n | n | x | x
Cc1cc(C)nc(Nc2n[nH]c(-c3ccc(N)cc3)n2)n1 | 8.2 | n | n | n | n | x | 93 | 34
CC1=NNC(=O)/C1=C\c1cn(-c2ccccc2)nc1-c1ccccc1 | 8.0 | n | n | n | n | n | n | 15
COc1ccc(NC(=O)c2sc3nc(C)cc(C)c3c2N)cc1 | n | n | n | n | n | n | x | x
CCOC(=O)c1c(-c2ccc(F)cc2)csc1NC(=O)CN1C(=O)NC2(CCCCC2C)C1=O (centres undefined) | 12.8 | n | n | n | x | n | n | 17.5
O=C(C(Cc1ccccc1)NS(=O)(=O)c1cccc2cccnc12)N1CCc2ccccc21 (centres undefined) | 13 | n | n | n | x | n | 24 | 9.1
Cc1ccc(NC(=O)CSc2nn(-c3ccc(Cl)cc3)c(=S)s2)cc1S(=O)(=O)N(C)C | 10.4 | n | n | n | n | n | n | n
Cc1ccccc1/C=N/Nc1ncnc2nc[nH]c12 | 8.4 | n | n | n | n | x | 64 | 21
CC(/C=C/c1ccco1)=N/NC(=O)Cc1cccs1 | 8.2 | n | n | n | x | n | 37 | 18
C/C(=N\NC(=O)C(c1ccccc1)c1ccccc1)c1ccccn1 | 9.6 | n | n | n | n | n | n | n
COc1ccc(CCNC(=O)c2cc(-c3ccccc3)on2)cc1OC | 10.5 | n | n | n | n | n | 62.5 | 33.1
CCOc1ccccc1C(=O)N/N=C/c1c[nH]c2ccccc12 | 8.2 | n | n | n | n | n | 27 | 8.9
Cn1/c(=N\NC(=O)c2ccccc2Cl)sc2ccccc21 | 8.1 | n | n | n | n | n | 103.6 | 26.9
CCNc1nc(SCC(=O)Nc2ccc(Cl)c(Cl)c2)nc(N2CCOCC2)n1 | n | n | n | n | n | n | x | x
Cc1nc(/N=C(\N)NC(=O)c2ccccc2)nc2ccccc12 | 8.3 | n | n | n | n | n | 97.2 | 32.5
SMILES | FXN GAA850 act | proCasp3 act | p-CIP stab down | proCasp7 act | Lipid droplet | Rce1 inhib | GAA30 FXN cntr | FXN GAA850 conf
COc1cccc(C(=O)NN2C(=S)N(c3ccccc3)C(=O)C2CC(N)=O)c1 (centres undefined) | 7.8 | n | n | n | n | n | 107 | 29
O=C(O)c1ccccc1N/N=C/c1cc(Br)cc(Br)c1O | 9.3 | n | n | n | n | n | 135 | 42
CCOc1ccc(CCNC(=O)CCn2cccc2)cc1OCC | n | n | n | n | x | n | x | x
CCN(c1ccccc1)S(=O)(=O)c1ccc(Cl)c(NC(=O)CNCc2ccccc2OC)c1 | n | n | x | n | x | x | x | x
COc1cccc(CN2CC(C(=O)N(C)CCCC3CCCC3)CCC2=O)c1 (centres undefined) | n | n | n | n | n | n | x | x
COc1cccc(Nc2nc(C(N)C3CCCCC3)cs2)n1 (centres undefined) | n | x | x | x | x | x | x | x
CCCCc1nnc(NC(=O)CSCc2cc(=O)n3cc(C)sc3n2)s1 | n | n | n | n | n | n | x | x
COc1ccc2c(CC(=O)Nc3ncc(C)s3)coc2c1 | 8.7 | n | n | n | n | n | 91 | 55
Cc1nn(-c2ccccc2)c(C)c1NC(=O)COc1cc(F)ccc1[N+](=O)[O-] | n | n | x | n | x | x | x | x
CCN(CC)S(=O)(=O)c1ccc(Nc2nc3ccccc3n3nnnc23)cc1 | 7.8 | n | n | n | n | n | 90 | 36
COc1ccc(OC)c(NC(=O)COc2cc(O)c3c(c2)OC(C)(C)CC3=O)c1 | n | x | x | x | x | x | x | x
O=C(NCC1CCCO1)c1cc(-c2ccccc2)on1 (centres undefined) | 23.8 | n | n | n | n | n | 157.4 | 90.5
CC(=O)c1cccc(NC(=O)Cn2cnc(S(=O)(=O)N3CCC(C)CC3)c2)c1 | n | n | n | n | n | n | x | x
CCOC(=O)c1ccc(N=c2sc(C(=O)OC)cc(=O)n2Cc2ccco2)cc1 | 15 | n | n | n | n | n | n | 35
CC(NC(=O)C(Cc1ccccc1)=NO)c1ccccc1 (centres undefined) | n | x | x | x | x | x | x | x
O=C1CN(c2nc(-c3cccnc3)nc3sc4c(c23)CCCC4)CCN1 | 10 | n | n | n | n | n | n | 21
Cc1ccc(-n2ncc3c2CCCC3NC(=O)c2ccoc2)cc1C (centres undefined) | n | n | n | n | n | n | x | x
COc1ccccc1NC(=O)COC(=O)c1cc(C)nc2ccccc12 | n | n | x | n | x | x | x | x
COc1cc(/C=N/Nc2nc(N3CCCCC3)nc(N3CCCCC3)n2)ccc1OC(=O)c1ccco1 | x | n | n | n | n | n | x | x
O=C(Cc1ccccc1)N/N=C/c1ccc2c(c1)OCO2 | 9.5 | n | n | n | n | n | 84 | 30
O=C(Nc1ccc2c(c1)OCO2)c1cc(C2CCCCN2C(=O)c2ccccc2)on1 (centres undefined) | n | x | x | x | x | x | x | x
COc1cccc(C(NC(C)=O)c2nc(-c3ccccc3)cs2)c1 (centres undefined) | n | x | x | x | x | x | x | x
Cn1c(=O)c2c(nc(SCCN3CCOCC3)n2Cc2ccc(F)cc2)n(C)c1=O | 9.0 | n | n | n | x | n | 99 | 36
Cc1c(Cc2ccccc2)sc(NC(=O)c2ccco2)c1C(N)=O | 8.8 | n | n | n | n | n | 38 | 11

Source: PubChem
